# Bioassay records deposited in PubChem BioAssay by The Scripps Research Institute Molecular Screening Center.
# The list is not random: actives were taken first. Their share in the collection is about 4.6%.
# OX1R antag-1 – human HCRTR1 antagonism | O43613 | CHO/OX1R cells, Fluo-8 calcium fluorescence, orexin A | AID 434989 | inhibition, % at 5 µM | 0.43% of 330,000 active;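 active = inhibition above its plate's threshold, mean inhibition of all tested compounds on the plate plus 3 SD, cut at about 37% in these data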;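 note: 0% = orexin A challenge wells and 100% = SB-334867-A antagonist wells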
# Target sequence (O43613 whole entry, looked up): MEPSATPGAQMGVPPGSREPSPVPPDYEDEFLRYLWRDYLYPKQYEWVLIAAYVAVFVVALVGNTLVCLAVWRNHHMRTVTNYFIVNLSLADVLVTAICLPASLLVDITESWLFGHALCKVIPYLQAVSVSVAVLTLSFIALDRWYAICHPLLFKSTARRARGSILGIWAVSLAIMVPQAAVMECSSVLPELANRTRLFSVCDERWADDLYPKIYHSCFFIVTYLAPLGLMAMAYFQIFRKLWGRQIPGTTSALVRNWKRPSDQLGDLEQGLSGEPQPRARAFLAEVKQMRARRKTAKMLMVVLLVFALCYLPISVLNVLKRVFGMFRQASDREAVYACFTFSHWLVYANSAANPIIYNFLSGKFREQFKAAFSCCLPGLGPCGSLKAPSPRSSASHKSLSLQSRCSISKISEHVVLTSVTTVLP
# OX1R antag-2 – antagonists of human orexin 1 receptor (OX1R) | 1.8% of 330,000 active | OX1R-expressing cells, FRET antagonist read-out | O43613 | inhibition, % at 6.6 µM | AID 485270; in the data active = inhibition mostly above about 38%, no sharp cut-off; inactive = mostly below about 40%;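 note: 0% = agonist challenge alone and 100% = reference antagonist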
# CHO parental Ca – signal in parental CHO cells, OX1R antagonist counter-screen. parental CHO-K1, ATP-induced calcium, Fluo-8 fluorescence. inhibition, % at 5.6 µM. 0.63% of 330,000 active. AID 463079;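 active = inhibition above that plate's mean sample inhibition plus 3 SD, cut at about 26% in these data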;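 note: 0% = ATP-challenged DMSO wells and 100% = DMSO wells without ATP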
#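 Test system: untransfected parental CHO cell line; also added: ATP stimulus; dosing: 5.6 µM, single dose; signal: calcium-sensitive Fluo-8 fluorescence; measure: percent inhibition of ATP-evoked calcium rise, normalized to controls; benchmarks: low control ATP plus DMSO, high control DMSO only; replication: one well per compound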
# TAAR1 agonist – agonists of human TAAR1 | 0.99% of 360,000 active | CHO RD-HGA16 TAAR1, Fluo-8 calcium fluorescence; vehicle wells 0%, saturating PEA agonist 100% | activation, % at 3 µM | Q96RJ0;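 active = activation above the mean activation of all test compounds in the run plus 3 SD, cut at about 38% in these data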
#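 Test system: RD-HGA16 (CHO) cells co-expressing Gα16 and hTAAR1 | Doses: Single dose, 3 µM | Schedule: 17-24 h seeding, 75 min 37 °C dye, 30 min RT | Evaluation: % activation from peak over basal fluorescence ratio, DMSO-to-PEA scaled | Technique: Kinetic Fluo-8 calcium fluorescence | Benchmarks: Low control DMSO, high control PEA (EC100)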
# GPR7 antag – blocks human GPR7 receptor signaling; P48145; GPR7-expressing cells, fluorescence antagonist assay; inhibition, % at 4.4 µM; 1.1% of 290,000 active; AID 1861; in the data active = inhibition above about 16%, passing the limit was not always enough;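 note: cells stimulated with the agonist NPW; 0% = agonist with vehicle and 100% = vehicle without agonist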
# TAAR1 antagonist – human TAAR1 antagonism. Q96RJ0. 1.5% of 360,000 active. CHO RD-HGA16 TAAR1, Fluo-8 calcium fluorescence, antagonist. AID 624466. inhibition, % at 3 µM;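 active = inhibition above a per-plate cutoff, the mean inhibition of test compounds on that plate plus 3 SD, cut at about 49% in these data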;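 note: 0% = DMSO plus EC80 beta-PEA response and 100% = DMSO alone without agonist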
#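 System: CHO RD-HGA16 cells bearing hTAAR1. Reagent: EC80 β-phenethylamine stimulus. Schedule: seeding 17-24 h prior, 75-min 37 °C, 30-min RT dye loading. Signal: Fluo-8 intracellular calcium dye fluorescence, real-time kinetic reads. Read-out: % inhibition from peak post-agonist over basal fluorescence ratio. Benchmarks: vehicle wells and EC80 agonist wells. Replicates: n of 1.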
# Starred values were filed as active, the others as inactive; . = no result given.
SMILES,OX1R antag-1,OX1R antag-2,CHO parental Ca,TAAR1 agonist,GPR7 antag,TAAR1 antagonist
COc1cccc(COc2cc3ccccc3nc2C)c1,5,33,15,11,18,21
O=C(CSc1nc(-c2ccccc2)c(-c2ccccc2)[nH]1)Nc1ccc2c(c1)OCO2,5,50*,-16,6,-11,-7
COc1ccc(C(=O)C[n+]2cc(-c3ccc(OC)cc3)n3c2CCCC3)cc1,0,14,2,5,-5,3
CC(C)(Cc1ccc(O)cc1)NC(=O)CC(=O)N/N=C/c1ccc([N+](=O)[O-])cc1,-47,19,-14,9,3,34
Cc1cc(C)c(N=C2C(=O)Nc3ccccc32)c(C)c1,8,38*,-6,4,12,-3
Cc1ccc2c(c1)C(=NC1CCCCC1)c1cc3ccccc3nc1-2,17,75*,-14,0,-8,-9
COc1ccc(/C=C2/C(=O)N(c3c(F)c(F)c(F)c(F)c3F)N=C2C)cc1,-2,13,5,42*,-11,27
CCN1/C(=C/c2ccc3cccc(C)c3[n+]2CC)Sc2ccccc21,100*,32,66*,25,34*,29
COc1cc(CC(=O)Nc2sccc2C(N)=O)cc(OC)c1OC,5,35,-24,8,-11,13
COC(=O)[C@]12CCCCC=C1N(Cc1cccc3ccccc13)C(=O)[C@H](CC(=O)NCc1ccc(OC)c(OC)c1)C2,.,.,.,27,.,49*
CC(C)NC(=O)C1(C)CSCC(=O)N1Cc1ccco1 (stereo unspecified),.,.,.,2,.,-4
COc1cc(C=C2CCCC(=Cc3ccc(OCC4CO4)c(OC)c3)C2=O)ccc1OCC1CO1 (stereo unspecified),.,.,.,11,.,61*
COc1ccc(C(=O)/C=C/c2cccc(OCc3ccccc3)c2)cc1CSCC(=O)O,7,21,-14,3,16,15
COc1ccc(/C=C2\Sc3ccc(C(=O)N4CCN(Cc5ccccc5)CC4)cc3N(C)C2=O)cc1OC,3,17,-1,4,20,59*
O=C1C=CC(=O)N1c1cccc(-c2ccccc2)c1,45*,24,27,15,1,69*
CCCCCCCCN1C(=O)[C@@H](CC(=O)N2CCCCC2)C[C@@]2(C(=O)OC)C1=C[C@H](C1CCCC1)O[C@@H]2C,.,.,.,-3,.,-32
Cc1ccc(C(=O)Nc2ccccc2C(=O)NC(Cc2c[nH]c3ccccc23)C(=O)O)cc1 (stereo unspecified),-20,50*,-20,3,-2,-12
COc1ccccc1-c1oc2ccccc2c1C#CC1(N)CCCCC1,6,4,4,38*,.,8
Cc1ccc(C(=O)OCC(=O)NCc2cccc(Cl)c2)cc1S(=O)(=O)N1CCCCC1,.,.,.,0,.,-14
COCCCNCCCOc1ccc(C(C)(C)c2ccccc2)cc1,-14,5,-9,30,1,-22
O=C(O)CN1C(=O)/C(=C\C(Br)=C\c2ccccc2)SC1=S,0,-7,1,1,5,3
CCCCn1c(N)c(N(C(=O)CSc2nncn2-c2ccccc2)C2CCCC2)c(=O)[nH]c1=O,.,.,.,7,.,6
CN1CCN(C(=O)c2cc([N+](=O)[O-])cc([N+](=O)[O-])c2)CC1,-12,63*,10,1,-7,-8
COc1ccc(NC(=O)c2cc(-c3cc(C)ccc3O)n[nH]2)cc1Cl,4,71*,-6,3,-9,-7
c1ccc(Nc2nc(-c3ccccc3)nc3ccccc23)cc1,-15,9,-17,2,-6,14
COc1cc(C(=O)NCc2cccnc2)ccc1OCC(=O)Nc1cccc(C(F)(F)F)c1,29,25,43*,10,.,32
O=C(CN1C(=O)NC2(CCCCCC2)C1=O)N1CCCCC1,-12,2,-11,4,.,5
CSc1nc2ccc(NC(=O)c3cccs3)cc2s1,-10,37*,-16,3,.,13
COc1ccc(OC)c(Nc2ccc(C(=O)O)cc2[N+](=O)[O-])c1,8,33,-3,0,5,17
O=C(NCCc1ccccc1)c1cccs1,-17,15,-6,15,4,6
